In paper PMC3823688 (Journal of medicinal chemistry, 2013):
Converted amounts (≈) assume the structure as drawn. Like-named read-outs stand apart in the source and are kept apart here.

Assays:
AAC(6')/APH(2") = AAC(6')/APH(2") (Staphylococcus aureus, UniProt P0A0C1); experiment: acetylation of compounds by AAC; assay type: biochemical; conditions: for relative activity of AAC(6')/APH(2") (acetyltransferase) on compound: initial rate normalized to 1 = 100%, 100 µM compound; for times less prone to deactivation by AAC(6')/APH(2") than 1: relative to 1, stated jointly for both AAC(6') enzymes
Method in brief: (§1)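 Acetyltransferase activity followed at 412 nm by Ellman's method, with CoASH release coupled to DTNB (2 mM), at 25 °C. Mix: test compound 100 µM, AcCoA 150 µM, enzyme 0.5 µM. Buffer: 50 mM MES pH 6.6 for AAC(6')/APH(2"), 50 mM Tris pH 7.5 for AAC(6')-Ib'. Read every 30 s for 1 h. Initial rates from first 2–5 min, normalized to parent aminoglycoside; triplicate.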

AAC(6')-Ib' = experiment: acetylation of compounds by AAC; assay type: biochemical; conditions: for relative activity of AAC(6')-Ib' on compound: initial rate normalized to 1 = 100%, 100 µM compound; for times less prone to deactivation by AAC(6')-Ib' than 1: relative to 1, stated jointly for both AAC(6') enzymes
Method in brief: as §1

Tetrahymena ribozyme = conditions: compared to parent antibiotic 1; cited from earlier work
[1] = target: chloramphenicol nitroreductase (CNR) (Haemophilus influenzae, UniProt Q57431); experiment: reduction of compounds by CNR; assay type: biochemical, H. influenzae; conditions: for relative activity of CNR on compound: initial rate normalized to 3 = 100%, 100 µM compound
S. aureus ATCC 29213 = experiment: MIC determination by double-dilution; assay type: cell-based, Staphylococcus aureus
[2] = system: E. coli S30 extracts (E. coli ribosomes); experiment: in vitro prokaryotic translation assay; assay type: biochemical
tested bacterial strains = experiment: organism not typed; assay type: cell-based
ANT(4') = ANT(4') (Staphylococcus aureus, UniProt P05057); experiment: nucleotidylation of compounds by ANT; assay type: biochemical, S. aureus; conditions: initial rate normalized to 1 = 100%; 100 µM compound
[3] = target: chloramphenicol phosphotransferase (CPT) (Streptomyces venezuelae, UniProt Q56148); experiment: phosphorylation of compounds by CPT; assay type: biochemical; conditions: compared to 3
Sequence of chloramphenicol phosphotransferase (CPT) (Q56148 5-178): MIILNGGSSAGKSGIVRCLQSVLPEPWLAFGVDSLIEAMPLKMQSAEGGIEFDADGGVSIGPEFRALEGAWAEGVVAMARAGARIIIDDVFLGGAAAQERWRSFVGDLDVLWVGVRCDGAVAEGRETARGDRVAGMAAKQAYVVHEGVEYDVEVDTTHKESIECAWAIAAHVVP

Sequence of chloramphenicol nitroreductase (CNR) (Q57431 whole entry): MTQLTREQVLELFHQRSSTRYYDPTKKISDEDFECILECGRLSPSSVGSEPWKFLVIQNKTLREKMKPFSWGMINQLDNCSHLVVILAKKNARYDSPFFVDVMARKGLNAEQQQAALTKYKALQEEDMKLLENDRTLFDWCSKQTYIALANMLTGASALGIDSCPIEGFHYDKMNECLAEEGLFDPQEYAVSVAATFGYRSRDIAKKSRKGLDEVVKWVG
Sequence of AAC(6')/APH(2") (P0A0C1 whole entry): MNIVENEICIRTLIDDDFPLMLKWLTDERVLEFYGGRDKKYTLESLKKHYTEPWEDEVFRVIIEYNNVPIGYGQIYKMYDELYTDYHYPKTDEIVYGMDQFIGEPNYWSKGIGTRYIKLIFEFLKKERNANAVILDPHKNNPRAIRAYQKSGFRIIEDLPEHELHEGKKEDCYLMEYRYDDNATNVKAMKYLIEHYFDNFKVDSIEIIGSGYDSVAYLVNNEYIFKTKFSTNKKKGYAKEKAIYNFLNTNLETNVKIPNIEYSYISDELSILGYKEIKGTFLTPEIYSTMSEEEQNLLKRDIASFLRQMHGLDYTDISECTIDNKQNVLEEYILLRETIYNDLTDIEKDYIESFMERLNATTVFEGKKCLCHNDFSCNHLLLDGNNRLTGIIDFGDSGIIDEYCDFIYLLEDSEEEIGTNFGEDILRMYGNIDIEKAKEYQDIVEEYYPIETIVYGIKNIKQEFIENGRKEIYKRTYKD
Sequence of ANT(4') (P05057 whole entry): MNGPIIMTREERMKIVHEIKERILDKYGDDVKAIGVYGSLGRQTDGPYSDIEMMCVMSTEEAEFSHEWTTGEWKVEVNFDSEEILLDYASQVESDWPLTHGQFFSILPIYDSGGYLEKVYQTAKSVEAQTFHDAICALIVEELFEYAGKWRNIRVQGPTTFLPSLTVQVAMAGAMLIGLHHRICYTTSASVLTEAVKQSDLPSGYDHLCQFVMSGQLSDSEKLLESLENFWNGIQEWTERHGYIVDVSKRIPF

NC[C@H]1O[C@H](O[C@H]2[C@H](O)[C@@H](O[C@@H]3O[C@H](CSCCOCCSSCCOCCSC[C@H]4O[C@@H](O[C@@H]5[C@@H](O)[C@H](O[C@H]6O[C@H](CN)[C@@H](O)C[C@H]6N)[C@@H](N)C[C@H]5N)[C@H](O)[C@@H](N)[C@@H]4O)[C@@H](O)[C@H](N)[C@H]3O)[C@H](N)C[C@@H]2N)[C@H](N)C[C@@H]1O [Compound 16]
relative activity of AAC(6')/APH(2") (acetyltransferase) on compound (AAC(6')/APH(2")): 34%
times less prone to deactivation by AAC(6')/APH(2") than 1 (AAC(6')/APH(2")): 2.5–5 times
relative activity of AAC(6')-Ib' on compound (AAC(6')-Ib'): 39%
times less prone to deactivation by AAC(6')-Ib' than 1 (AAC(6')-Ib'): 2.5–5 times
inhibition of the activity of the Tetrahymena ribozyme (in words) (Tetrahymena ribozyme): significantly better inhibitor

CCC[C@@H]1C[C@@H](C(=O)NC([C@H]2O[C@H](SC)[C@H](O)[C@@H](O)[C@H]2O)[C@@H](C)SCCOCCSSCCOCCSCC(=O)N[C@@H](CO)[C@H](O)c2ccc([N+](=O)[O-])cc2)N(C)C1 (stereo partly shown) [Compound 24]
relative activity of CNR on compound [1]: 174%

NC[C@H]1O[C@H](O[C@H]2[C@H](O)[C@@H](O[C@@H]3O[C@H](CSCCOCCSSCCOCCSCC(=O)N[C@H](CO)[C@H](O)c4ccc([N+](=O)[O-])cc4)[C@@H](O)[C@H](N)[C@H]3O)[C@H](N)C[C@@H]2N)[C@H](N)C[C@@H]1O [Compound 22]
relative activity of CNR on compound [1]: 117%
relative activity of AAC(6')/APH(2") (acetyltransferase) on compound (AAC(6')/APH(2")): 34%
relative activity of AAC(6')-Ib' on compound (AAC(6')-Ib'): 31%

O=C(CSCCOCCSSCCOCCSCC(=O)N[C@H](CO)[C@H](O)c1ccc([N+](=O)[O-])cc1)N[C@H](CO)[C@H](O)c1ccc([N+](=O)[O-])cc1 [Compound 26]
relative activity of CNR on compound [1]: 220%
fold more potent than 3 (MIC) (S. aureus ATCC 29213): approximately 16 fold

CCC[C@@H]1C[C@@H](C(=O)N[C@H]([C@H]2O[C@H](SC)[C@H](O)[C@@H](O)[C@H]2O)[C@@H](C)SCCOCCS)N(C)C1 [Compound 9]
IC50 fold higher than that of parent antibiotic 2, in vitro translation ([2]; relative to 2, less potent): at least 5 fold
MIC (tested bacterial strains; read-out: MIC values against seven of the tested strains): 1.2 to 9.4 µg/mL (≈ 2.28 to 17.8 µM)

CCC[C@@H]1C[C@@H](C(=O)NC([C@H]2O[C@H](SC)[C@H](O)[C@@H](O)[C@H]2O)[C@@H](C)SCCOCCSSCCOCCSC[C@H]2O[C@@H](O[C@@H]3[C@@H](O)[C@H](O[C@H]4O[C@H](CN)[C@@H](O)C[C@H]4N)[C@@H](N)C[C@H]3N)[C@H](O)[C@@H](N)[C@@H]2O)N(C)C1 (stereo partly shown) [Compound 18]
relative activity of AAC(6')/APH(2") (acetyltransferase) on compound (AAC(6')/APH(2")): 31%
times less prone to deactivation by AAC(6')/APH(2") than 1 (AAC(6')/APH(2")): 2.5–5 times
relative activity of AAC(6')-Ib' on compound (AAC(6')-Ib'): 20%
times less prone to deactivation by AAC(6')-Ib' than 1 (AAC(6')-Ib'): 2.5–5 times

NC[C@H]1O[C@H](O[C@H]2[C@H](O)[C@@H](O[C@H]3O[C@H](CO)[C@@H](O)[C@H](N)[C@H]3O)[C@H](N)C[C@@H]2N)[C@H](N)C[C@@H]1O [Compound 1, tobramycin, reference compound]
relative activity of ANT(4') on compound (ANT(4')): 100%

NC[C@H]1O[C@H](O[C@H]2[C@H](O)[C@@H](O[C@@H]3O[C@H](CSCCOCCS)[C@@H](O)[C@H](N)[C@H]3O)[C@H](N)C[C@@H]2N)[C@H](N)C[C@@H]1O [Compound 6]
relative activity of ANT(4') on compound (ANT(4')): 49%

O=C(CSCCOCCS)N[C@H](CO)[C@H](O)c1ccc([N+](=O)[O-])cc1 [Compound 13]
fold less potent than parent antibiotic 3 in in vitro translation ([2]; relative to 3): ~8 fold

CCC[C@@H]1C[C@@H](C(=O)NC([C@H]2O[C@H](SC)[C@H](O)[C@@H](O)[C@H]2O)[C@@H](C)SCCOCCSSCCOCCS[C@H](C)C(NC(=O)[C@@H]2C[C@@H](CCC)CN2C)[C@H]2O[C@H](SC)[C@H](O)[C@@H](O)[C@H]2O)N(C)C1 (stereo partly shown) [Compound 10]
MIC (tested bacterial strains; read-out: MICs against eight of the tested bacterial strains): 0.6 to 9.4 µg/mL (≈ 0.571 to 8.94 µM)

NC[C@H]1O[C@H](O[C@H]2[C@H](O)[C@@H](O[C@@H]3O[C@H](CSCCOCCSCC(=O)N[C@H](CO)[C@H](O)c4ccc([N+](=O)[O-])cc4)[C@@H](O)[C@H](N)[C@H]3O)[C@H](N)C[C@@H]2N)[C@H](N)C[C@@H]1O [Compound 20]
relative activity of AAC(6')-Ib' on compound (AAC(6')-Ib'): 37%

O=C(CSCCOCCSCC(=O)N[C@H](CO)[C@H](O)c1ccc([N+](=O)[O-])cc1)N[C@H](CO)[C@H](O)c1ccc([N+](=O)[O-])cc1 [Compound 25]
substrate quality for CNR (in words) ([1]; compared to 3): poor substrate
substrate quality for CPT (in words) [3]: poor substrate

CCC[C@@H]1C[C@@H](C(=O)NC([C@H]2O[C@H](SC)[C@H](O)[C@@H](O)[C@H]2O)[C@@H](C)SCCOCCSCC(=O)N[C@H](CO)[C@H](O)c2ccc([N+](=O)[O-])cc2)N(C)C1 (stereo partly shown) [Compound 23]
relative activity of CNR on compound [1]: 133%
